Screens (PubChem)
Hits are enriched below; roughly 2.6% of the tested compounds scored in any of these assays.
PRMT1 FP inh = PRMT1 methyltransferase inhibitors, primary screen, biochemical, fluorescence polarization | Protein arginine N-methyltransferase 1 (Homo sapiens), Q99873 | recombinant PRMT1, activity-based probe fluorescence polarization | inhibition, % at 2.79 µM | 370,000 compounds, 1.3% hits | AID 652257, 2013;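 active means inhibition above about 21% made by adding two undisclosed values, limit read from the data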
Target sequence (Q99873 whole entry, looked up): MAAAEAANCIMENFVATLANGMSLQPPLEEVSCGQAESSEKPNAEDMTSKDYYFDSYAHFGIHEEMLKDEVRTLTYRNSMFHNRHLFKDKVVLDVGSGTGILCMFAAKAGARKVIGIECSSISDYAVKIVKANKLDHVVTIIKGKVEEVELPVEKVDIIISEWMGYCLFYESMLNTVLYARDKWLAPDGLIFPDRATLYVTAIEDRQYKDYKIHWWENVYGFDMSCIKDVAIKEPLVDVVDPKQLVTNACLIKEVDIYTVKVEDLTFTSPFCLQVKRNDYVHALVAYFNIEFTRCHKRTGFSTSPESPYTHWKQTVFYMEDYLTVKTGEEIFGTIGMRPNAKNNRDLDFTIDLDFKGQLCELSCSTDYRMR
HTRA1 inhibitor = HTRA1 serine protease inhibitors, primary screen, biochemical, fluorescence polarization, HTS; Q92743; recombinant HTRA1, FP-rhodamine activity-based probe; inhibition, % at 5.96 µM; 340,000 compounds, 0.5% hits; AID 504803, 2011; in the data active means inhibition above about 36%;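 further: 0% = enzyme with DMSO and 100% = wells lacking enzyme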
mABHD4 FP = ABHD4 inhibitors, primary screen, biochemical, fluorescence polarization, mouse. inhibition, % at 8.92 µM. purified mABHD4, FP-Rh probe fluorescence polarization. 370,000 compounds, 0.54% hits. AID 720543, 2013. (Lyso)-N-acylphosphatidylethanolamine lipase (Mus musculus), Q8VD66;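 active means inhibition exceeding the mean over every tested compound plus 3 SD, cut at about 30% in these data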;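 further: 0% = plate median of compound wells and 100% = S159A mutant with DMSO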
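Assay system: Wild-type mouse ABHD4 protein | Medium: HEPES pH 7.0 buffer, 150 mM NaCl, 0.01% Pluronic F-127 | Incubation: Enzyme–compound pre-incubation 45 min, then probe 60 min, both 25 °C | Technique: Fluorescence polarization with parallel and perpendicular emission, 525/598 nm | Evaluation: % inhibition of FP-Rh probe binding versus controls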
SIAE primary = human SIAE inhibitors, primary screen, biochemical, fluorescence polarization, FP-Rh probe, 1536-well HTS | 370,000 compounds, 0.69% hits | SIAE FP-Rh probe binding | inhibition, % at 9.66 µM | Sialate O-acetylesterase (Homo sapiens), Q9HAT2;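 active means inhibition above a cutoff: mean of compounds within the control limits plus 3 SD of those, cut at about 17% in these data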;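 further: 0% = plate median of compound wells and 100% = probe without SIAE protein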
TCR CD3 inh = inhibitors of human TCR-CD3 interaction, primary screen, biochemical, fluorescence, TAMRA-labeled TCR probe; AID 651800, 2012; 360,000 compounds, 0.37% hits; T-cell receptor (TCR); inhibition, % at 9.4 µM; in the data active means inhibition above about 19%;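 further: recombinant mutant TCR 2C K166C tagged with TAMRA read by polarization; 0% = receptor in buffer alone and 100% = receptor with positive control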
mABHD4 conf = ABHD4 inhibitors, retest, confirmation, biochemical, fluorescence polarization, mouse; shares compounds with mABHD4 FP; 1,800 compounds, 55% hits; inhibition, % at 8.92 µM; purified mABHD4, FP-Rh probe fluorescence polarization; AID 720658, 2013;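 active means mean inhibition across replicates above the hit cutoff set in the primary screen, cut at about 30% in these data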;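 further: 0% = wild-type ABHD4 with DMSO and 100% = catalytically dead S159A mutant with DMSO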
Numbers without * were called inactive; nt = no result shown; ! = not active in a repeat.

SMILES	PRMT1 FP inh	HTRA1 inhibitor	mABHD4 FP	SIAE primary	TCR CD3 inh	mABHD4 conf
CCN1CCN(Cc2ccc(NC(=O)c3cc(NC(=O)c4ccc5n[nH]nc5c4)cc(OC)c3)cc2C(F)(F)F)CC1	0.6	-30.7	-63.2	-16.5	7.1	nt
CCN=c1scc(C)n1/N=C/c1cc(Br)c(O)c(OC)c1	-1.2	21.2	29.7*	12.3	-4.3	32.5*
O=C(NN=Cc1c(O)ccc2ccccc12)c1ccncc1	-5.4	21.8	15.8	5.0	-4.3	nt
O=S(=O)(O)c1cccc2cccc(Nc3ccccc3)c12	25.1*	14.5	61.3*	8.2	7.1	23.3
CC(C)(C)c1ccc(S(=O)(=O)N2CCC(C(=O)N3CCN(C4CCCCC4)CC3)CC2)cc1	-2.3	nt	4.5	10.0	nt	nt
Cc1ccc2c(c1)c(N=Nc1cccc(C(=O)O)c1)c(O)n2C	3.1	-1.0	30.7*	-4.3	0.8	45.0*
O=C1CSC(=S)N1/N=C/c1cc(Br)c(O)c(Br)c1	nt	-98.9	nt	nt	nt	nt
CC(C)(C)c1ccc(-c2csc(N3CCC(C(N)=O)CC3)n2)cc1	2.0	nt	34.7*	3.6	nt	37.1*
COCCNC(=S)N/N=C(\C)c1ccc(O)cc1	-0.2	1.4	-7.1	-0.5	-3.8	nt
CCCOC(c1ccccc1)(c1ccccc1)C(Oc1nc(C)cc(C)n1)C(=O)O (stereo not given)	2.0	2.7	6.8	1.7	6.3	nt
COC(=O)C1CN(Cc2cn(CCOC(C)=O)nn2)CCS(=O)(=O)N1Cc1ccccc1 (stereo not given)	-5.0	nt	-0.6	-3.3	nt	nt
O=C(COC(=O)/C=C/c1ccco1)Nc1ccccc1	0.4	-5.1	0.6	0.6	6.6	nt
COC(=O)[C@]12C[C@H](CC(=O)NCCC(C)C)C(=O)N(Cc3ccco3)C1=C[C@H](C(C)C)O[C@@H]2C1CC1	-0.2	nt	-2.1	0.6	nt	nt
Nc1c(Cl)ncnc1N/N=C/c1ccccn1	6.6	nt	54.2*	6.8	3.5	53.8*
CCN(CC)S(=O)(=O)c1ccc(N2CCOCC2)c(NC(=O)c2cccc3c(=O)c(C)c(-c4ccccc4)oc23)c1	-1.1	-41.8	32.6*	-17.7	-4.6	37.5*
O=C(O)c1cccc(Nc2nc(-c3cc4ccccc4oc3=O)cs2)c1	-1.5	1.3	30.1*	-31.7	5.5	49.5*
Cc1nc(S/C(=C/c2ccc(-c3cc(Cl)ccc3C)o2)C(=O)O)n[nH]1	0.0	21.1	9.9	5.7	2.8	nt
C=CCN=c1scc(C)n1/N=C/c1ccc(O)c(O)c1	9.5	34.7	40.2*	14.5	10.1	23.2
C/C(=N/NC(=O)CSc1nc2ccccc2s1)c1ccncc1	-1.4	-9.1	-8.3	-4.8	-5.0	nt
O=C1/C(=C/c2ccco2)CCC1C1CCCC1 (stereo not given)	2.4	10.0	4.9	2.8	-8.0	nt
O=C(Nc1ccc(N2C(=O)CC3(CCCCC3)C2=O)c(Cl)c1)c1ccccn1	-1.4	nt	7.2	3.9	nt	nt
C#CCNC(=O)C[C@H]1C[C@@]2(C(=O)OC)C(=C[C@H](C(C)C)O[C@@H]2C2CC2)N(Cc2cccc3ccccc23)C1=O	-5.4	nt	-16.9	-7.1	nt	nt
NC(=O)c1cccc2c1-c1ccccc1/C2=N/NC(N)=S	2.4	12.3	2.0	7.4	2.9	nt
Cc1cccc(C)c1OCc1nnc(SCC(=O)Nc2ccccc2F)o1	-0.9	-0.9	-7.5	-1.5	5.2	nt
COc1ccc(COC[B-](F)(F)F)cc1	-2.8	5.6	43.6*	0.1	5.9	28.6
SMILES	PRMT1 FP inh	HTRA1 inhibitor	mABHD4 FP	SIAE primary	TCR CD3 inh	mABHD4 conf
CCOc1ccc(CCNC(=O)CS(=O)Cc2nc(-c3ccc(C)cc3)oc2C)cc1 (stereo not given)	5.2	1.4	30.4*	-2.3	2.2	-13.9
Cc1c(CCOC(=O)C2C3CC4CC(C3)CC2C4)sc[n+]1CC(=O)c1ccc(Br)cc1 (stereo not given)	-1.0	-67.6	32.5*!	-1.3	-4.6	35.9*
COC(=O)C1=C(C)N(Cc2ccccc2C(F)(F)F)C(=NCc2ccc(OC)cc2)NC1c1cccc(F)c1 (stereo not given)	-0.5	nt	42.3*	0.8	-3.8	66.4*
Cc1nn(CCC(=O)NNC(=O)Nc2ccccc2)c(C)c1[N+](=O)[O-]	2.5	nt	2.3	2.0	nt	nt
CN(C)C1(CN=Cc2cc(Cl)cc([N+](=O)[O-])c2O)CCCCC1	12.2	33.9	36.4*	7.5	-7.0	44.9*
COc1ccc(S(=O)(=O)N2CCN(c3ccccc3)CC2)cc1OC	2.7	nt	-5.9	-1.8	-12.8	nt
C=C(C)CN(CC)c1nc(N)c2c(N)nc3c(c2c1C#N)CC(=O)N3C12CC3CC(CC(C3)C1)C2	9.2	25.3	35.6*	6.9	5.4	24.9
Cc1cc(=O)oc2cc(OCC(=O)OCC(=O)Nc3ccccc3Br)ccc12	1.8	2.3	12.0	-9.2	-4.5	nt
Cc1ccc(S(=O)(=O)N/N=C/c2ccc(O)c(O)c2)cc1[N+](=O)[O-]	0.0	20.8	40.3*	9.2	7.3	14.3
Oc1ccc2[nH]cc(CCc3ccccc3)c2c1-c1ccccc1	9.7	nt	32.9*	5.7	nt	15.8
COC(=O)C1=C(C)NC(=O)/C1=C\c1cc(C)n(-c2ccccc2)c1C	2.2	20.2	7.5	6.2	-2.5	nt
O=C(NC1CCCCC1)O[C@H]1CC[C@@]23CCCN2C(=O)CCC[C@H]3C1	-1.8	nt	8.4	13.0	nt	nt
Fc1c(-c2ccc3ncnc(NCc4cccs4)c3c2)ccc2c1OCO2	-1.7	nt	-40.7	-45.1	nt	nt
Cc1ccc(S(=O)(=O)Nc2nc3ccc(N)cc3s2)cc1	6.6	13.6	49.1*	4.7	0.0	26.1
COc1ccccc1C1Nc2cccc3cccc(c23)N1	16.0	31.8	54.5*	3.8	7.5	52.5*
NC(=S)NN=Cc1cc(-c2cccc(N)c2)ccn1	6.0	26.2	43.8*	-0.2	0.3	57.5*
Cc1nc(C/C(=N\N)c2ccc(O)cc2O)cs1	7.4	2.1	8.0	-3.0	1.5	nt
Cc1cc(C)nc(OC(C(=O)O)C(OCCC(C)C)(c2ccccc2)c2ccccc2)n1 (stereo not given)	2.9	-1.6	34.6*	1.5	7.1	46.7*
